pEC50: −log10 of the molar value. Converted amounts (≈) assume the structure as drawn.
Experiments:
[1] = Solubility of the compound; assay type: physicochemical
Glutamate receptor 2 = Glutamate receptor 2 (Homo sapiens, UniProt P42262); assay: Modulatory activity at GluA2 receptor LBD
[2] = Half life in Wistar rat at 2 mg/kg, iv and 10 mg/kg, po; assay type: ADME, organism-based; conditions: in vivo
[3] = Intrinsic clearance in rat microsomes assessed per mg of protein; assay type: ADME, Microsome
[4] = Permeability from apical to basolateral side of human Caco2 cells; assay type: ADME, cell-based; conditions: Caco-2, read-out: permeability
[5] = Permeability from basolateral to apical side of human Caco2 cells; assay type: ADME, cell-based; conditions: Caco-2, read-out: permeability
[6] = Intrinsic clearance in human microsomes assessed per mg of protein; assay type: ADME, Microsome
[7] = Clearance in Wistar rat at 2 mg/kg, iv and 10 mg/kg, po; assay type: ADME, organism-based; conditions: in vivo
[8] = Volume of distribution at steady state in Wistar rat at 2 mg/kg, iv and 10 mg/kg, po; assay type: ADME, organism-based; conditions: in vivo, read-out: Vdss
[9] = Bioavailability in Wistar rat at 2 mg/kg, iv and 10 mg/kg, po; assay type: ADME, organism-based; conditions: in vivo
Hepatocyte = assay: Metabolic stability in rat hepatocytes assessed per cells; assay type: ADME, cell-based
[10] = Cmax in Wistar rat cerebrospinal fluid at 2 mg/kg, ip; assay type: ADME, organism-based; parameters: dose 2 mg/kg, route intraperitoneal
How it was run: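 Wistar BRL rats dosed 2 mg/kg i.p.; drug concentration measured in CSF to gauge CNS exposure, Cmax reported.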

[11] = Half life in Wistar rat at 1 mg/kg, iv and 5 mg/kg, po; assay type: ADME, organism-based; conditions: in vivo
How it was run: (§1)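 Wistar BRL rats; pharmacokinetics from 1 mg/kg i.v. and 5 mg/kg p.o. dosing; plasma clearance, half-life and oral bioavailability (F%) derived.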

[12] = Bioavailability in Wistar rat at 1 mg/kg, iv and 5 mg/kg, po; assay type: ADME, organism-based; conditions: in vivo; how it was run: as §1
[13] = Plasma concentration in Wistar rat at 1 mg/kg, iv and 5 mg/kg, po; assay type: ADME, organism-based

Chain of Glutamate receptor 2 (P42262 whole entry, the tested form may be a part): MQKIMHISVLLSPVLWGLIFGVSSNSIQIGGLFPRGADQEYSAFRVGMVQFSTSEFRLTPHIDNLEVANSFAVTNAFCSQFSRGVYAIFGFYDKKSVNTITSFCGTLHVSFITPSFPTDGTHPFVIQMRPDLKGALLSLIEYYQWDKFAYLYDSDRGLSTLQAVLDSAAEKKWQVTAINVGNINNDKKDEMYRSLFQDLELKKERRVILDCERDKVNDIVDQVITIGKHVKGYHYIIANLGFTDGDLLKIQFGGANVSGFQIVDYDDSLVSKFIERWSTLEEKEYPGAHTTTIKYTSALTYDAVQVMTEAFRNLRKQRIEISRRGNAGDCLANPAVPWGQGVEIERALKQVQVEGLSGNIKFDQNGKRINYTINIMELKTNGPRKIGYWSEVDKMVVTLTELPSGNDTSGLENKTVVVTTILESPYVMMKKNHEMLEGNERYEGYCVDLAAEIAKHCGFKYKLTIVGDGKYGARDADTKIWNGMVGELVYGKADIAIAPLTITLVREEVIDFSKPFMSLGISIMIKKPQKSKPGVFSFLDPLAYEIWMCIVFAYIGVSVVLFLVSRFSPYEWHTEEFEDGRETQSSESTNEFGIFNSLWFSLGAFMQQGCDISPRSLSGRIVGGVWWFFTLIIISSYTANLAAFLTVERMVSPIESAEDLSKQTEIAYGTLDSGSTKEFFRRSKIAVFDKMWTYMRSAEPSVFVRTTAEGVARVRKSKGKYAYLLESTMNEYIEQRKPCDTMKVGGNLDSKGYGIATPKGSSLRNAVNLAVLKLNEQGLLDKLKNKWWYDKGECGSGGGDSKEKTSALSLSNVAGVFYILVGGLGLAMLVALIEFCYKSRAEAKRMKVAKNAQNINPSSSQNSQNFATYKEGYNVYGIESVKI

Structure (SMILES)	pEC50 (Glutamate receptor 2)	other results
CC(C)S(=O)(=O)N[C@H]1Cc2ccc(Cn3nc(C(F)(F)F)cc3C(F)(F)F)cc2C1	7.00	solubility [1]: < 1 µg/mL
CC(C)S(=O)(=O)N[C@H]1Cc2ccc(Cn3nc(C(F)(F)F)c4c3CCNC4)cc2C1	5.80	–
CS(=O)(=O)NC1CCc2cc(Cn3cc(CO)c(C(F)(F)F)n3)ccc21 (stereo not given)	6.30	–
Cn1cc(S(=O)(=O)NC2CCc3cc(Cn4cc(CO)c(C(F)(F)F)n4)ccc32)c(C(F)(F)F)n1 (stereo not given)	5.90	–
CC(C)S(=O)(=O)N[C@H]1Cc2ccc(Cn3cc(CO)c(C(F)(F)F)c3)cc2C1	6.10	–
CC(C)S(=O)(=O)N[C@H]1Cc2ccc(Cc3ccc(C(F)(F)F)o3)cc2C1	6.00	–
O=S(=O)(N[C@@H]1Cc2ccc(Cn3cc(CO)c(C(F)(F)F)n3)cc2C1)C1CC1	5.60	–
CCS(=O)(=O)N[C@H]1Cc2ccc(Cn3cc(CO)c(C(F)(F)F)n3)cc2C1	6.40	–
O=S(=O)(N[C@H]1Cc2ccc(Cn3cc(CO)c(C(F)(F)F)n3)cc2C1)C(F)(F)F	5.30	–
CC(C)S(=O)(=O)N[C@@H]1Cc2ccc(Cn3cc(CO)c(C(F)(F)F)n3)cc2C1	6.40	–
CCNCc1cn(CC(=O)Nc2sc3c(c2C(N)=O)CCCC3)nc1C(F)(F)F	6.10	half-life [2]: 1.1 h
COc1ccccc1S(=O)(=O)NC1CCc2cc(Cn3cc(CO)c(C(F)(F)F)n3)ccc21 (stereo not given)	5.70	–
NC(=O)c1c(NC(=O)Cn2cc(CO)c(C(F)(F)F)n2)sc2c1CCCC2	6.40	solubility [1]: 20 µg/mL (≈ 49.7 µM)
CC(C)S(=O)(=O)N[C@H]1Cc2ccc(Cn3cc(CO)c(C(F)(F)F)n3)cc2C1	6.30	microsomal CLint [3]: 31 µL/min/mg; Papp A→B [4]: 12.8 ×10⁻⁶ cm/s; Papp B→A [5]: 29 ×10⁻⁶ cm/s; microsomal CLint [6]: 23 µL/min/mg
CC(C)S(=O)(=O)N[C@H]1Cc2ccc(Cn3ncc(CO)c3C(F)(F)F)cc2C1	5.40	–
CS(=O)(=O)N[C@H]1Cc2ccc(Cn3cc(CO)c(C(F)(F)F)n3)cc2C1	5.10	–
O=S(=O)(N[C@@H]1Cc2ccc(Cn3cc(CO)c(C(F)(F)F)n3)cc2C1)C(F)(F)F	5.60	clearance [7]: 1.9 mL/min/kg; clearance [3]: < 12 µL/min/mg; half-life [2]: 7.4 h; Vd [8]: 1 L/kg; solubility [1]: 84 µg/mL (≈ 189 µM); bioavailability [9]: 100%; Papp A→B [4]: 16.9 ×10⁻⁶ cm/s; Papp B→A [5]: 26.4 ×10⁻⁶ cm/s; Stability (Hepatocyte): < 6 µL/min; Cmax [10]: 120 nM; clearance [6]: < 12 µL/min/mg
CC(C)S(=O)(=O)NC1CCc2cc(Cn3cc(CO)c(C(F)(F)F)n3)ccc21 (stereo not given)	7.00	–
CCn1nc(C(F)(F)F)cc1Cc1ccc2c(c1)C[C@@H](NS(=O)(=O)C(C)C)C2	5.90	–
CC(C)S(=O)(=O)N[C@H]1Cc2ccc(Cn3nc(C(F)(F)F)c4c3CCCC4)cc2C1	5.90	–
CC(C)S(=O)(=O)NC1Cc2ccc(-n3cc(CO)c(C(F)(F)F)n3)cc2C1 (racemic)	< 4.50	–
CC(C)S(=O)(=O)NC[C@H](C)c1ccc(-n2cc(CO)c(C(F)(F)F)n2)cc1	–	half-life [11]: 1 h; microsomal CLint [3]: < 12 µL/min/mg; bioavailability [12]: 3.2%; Papp A→B [4]: 20.6 ×10⁻⁶ cm/s; Papp B→A [5]: 28.7 ×10⁻⁶ cm/s; microsomal CLint [6]: < 12 µL/min/mg; clearance [13]: 49.7 mL/min/kg
CC(C)S(=O)(=O)N[C@H]1Cc2ccc(Cn3cc(CCO)c(C(F)(F)F)n3)cc2C1	5.90	–
CC(C)S(=O)(=O)N[C@H]1Cc2ccc(Cn3cc(CF)c(C(F)(F)F)n3)cc2C1	5.90	–
CN(C)S(=O)(=O)N[C@@H]1Cc2ccc(Cn3cc(CO)c(C(F)(F)F)n3)cc2C1	6.00	–
O=S(=O)(NC1CCc2cc(Cn3cc(CO)c(C(F)(F)F)n3)ccc21)C1CC1 (stereo not given)	6.80	–
